Drawing on ChEMBL document CHEMBL3425481, “Design, synthesis and anticancer activity of matrine-1H-1,2,3-triazole-chalcone conjugates” (Bioorg Med Chem Lett, 2015), this text covers IC50 for 29 compounds.

One assay deals with A549. In words: Antiproliferative activity against human A549 cells assessed as inhibition of cell proliferation incubated for 48 hrs by CCK8 assay. It counts as functional, cell-based. The settings on record: A549, 48 h. The method, boiled down: (§1)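 Human A549 lung, Hela cervical, Bel-7402 hepatocellular and MCF-7 breast cancer cells, plus mouse embryo fibroblast NIH3T3, tested for anti-proliferative activity by CCK-8 assay. For the matrine combination tests, the chalcone and matrine were used at a 1:1 molar ratio; values given as IC50.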
(In general: Formazan colour is commonly taken as a measure of viable cells.)

Assay [1] is described as follows: Antiproliferative activity against mouse NIH/3T3 cells assessed as inhibition of cell proliferation incubated for 48 hrs by CCK8 assay. It counts as cell-based. The settings on record: NIH3T3, 48 h. The method in brief:
as §1

The next assay relates to HeLa. In words: Antiproliferative activity against human HeLa cells assessed as inhibition of cell proliferation incubated for 48 hrs by CCK8 assay. It counts as functional, cell-based. The method, boiled down: as §1
Assay [2] in a line: Antiproliferative activity against human Bel7402 cells assessed as inhibition of cell proliferation incubated for 48 hrs by CCK8 assay. Format: functional, cell-based. The settings on record: Bel-7402, 48 h. The method in brief:
as §1

A further assay relates to MCF7. In words: Antiproliferative activity against human MCF7 cells assessed as inhibition of cell proliferation incubated for 48 hrs by CCK8 assay. It counts as functional, cell-based. The settings on record: MCF7, 48 h. The method, boiled down:
as §1

As a reminder, the IC50 is the point on the concentration scale where inhibition reaches its midpoint. Turning to `O=C(/C=C/c1ccccc1Cl)c1ccc(OCc2cn([C@H]3CC(=O)N4C[C@@H]5CCCN6CCC[C@@H]([C@H]56)[C@H]4C3)nn2)cc1`, the IC50 came to 14.2 µM with A549; 88 µM in assay [1]; 13.5 µM with HeLa; 21.8 µM in assay [2]; 23.8 µM in the assay on MCF7.
For the compound `O=C(/C=C/c1ccc(F)cc1)c1ccc(OCc2cn([C@H]3CC(=O)N4C[C@@H]5CCCN6CCC[C@@H]([C@H]56)[C@H]4C3)nn2)cc1O`, the IC50 in the assay with A549 worked out at 18.3 µM; in assay [1] it was 36.1 µM; in the assay on HeLa, 19.8 µM; in assay [2] it was 9.02 µM; in the assay with MCF7 it was 5.71 µM.
For `O=C(/C=C/c1cccc(Cl)c1)c1ccc(OCc2cn([C@H]3CC(=O)N4C[C@@H]5CCCN6CCC[C@@H]([C@H]56)[C@H]4C3)nn2)cc1` the same measures were 11.9 µM, 38.1 µM, 15.2 µM, 13.7 µM and 10.2 µM.
On to `C#CCOc1ccc(C(=O)/C=C/c2cccc(Cl)c2)c(O)c1`, for which the IC50 with A549 was more than 50 µM; in assay [1], 79.5 µM; in the assay on HeLa, more than 50 µM; with MCF7, more than 50 µM.
Regarding `O=C(/C=C/c1ccc(Cl)cc1)c1ccc(OCc2cn([C@H]3CC(=O)N4C[C@@H]5CCCN6CCC[C@@H]([C@H]56)[C@H]4C3)nn2)cc1`, the IC50 worked out at 18.9 µM with A549; 31.3 µM in assay [1]; 19.3 µM in the assay with HeLa; 21.2 µM in assay [2]; 14.3 µM in the assay on MCF7.
The like results for `O=C(/C=C/c1cccc(C(F)(F)F)c1)c1ccc(OCc2cn([C@H]3CC(=O)N4C[C@@H]5CCCN6CCC[C@@H]([C@H]56)[C@H]4C3)nn2)cc1O` were, in that order, 8.18 µM, 34.8 µM, 12.7 µM, 12.1 µM and 8.87 µM.
`C#CCOc1ccc(C(=O)/C=C/c2ccc(Cl)c(Cl)c2)cc1`: the IC50 with A549 was more than 50 µM; in assay [1], 61.8 µM; in the assay on HeLa, more than 50 µM; in the assay on MCF7, more than 50 µM.
On to `Cc1ccc(/C=C/C(=O)c2ccc(OCc3cn([C@H]4CC(=O)N5C[C@@H]6CCCN7CCC[C@@H]([C@H]67)[C@H]5C4)nn3)cc2)cc1`, for which the IC50 was 32.4 µM in the assay with A549; 14.8 µM in assay [1]; 19.9 µM in the assay on HeLa; 35.6 µM in assay [2]; 26.8 µM with MCF7.
With `COc1cc(/C=C/C(=O)c2ccc(OCc3cn([C@H]4CC(=O)N5C[C@@H]6CCCN7CCC[C@@H]([C@H]67)[C@H]5C4)nn3)cc2O)cc(OC)c1OC`, the IC50 in the assay on A549 is more than 50 µM; in assay [1], 15.2 µM; in the assay with HeLa, more than 50 µM.
As for `C#CCOc1ccc(C(=O)/C=C/c2ccc(Cl)c(Cl)c2)c(O)c1`, the half-maximal inhibitory concentration (IC50) with A549 was more than 50 µM; in assay [1] it was 94.7 µM; with HeLa it was more than 50 µM; in the assay with MCF7 it was more than 50 µM.
In the case of `COc1ccc(/C=C/C(=O)c2ccc(OCc3cn([C@H]4CC(=O)N5C[C@@H]6CCCN7CCC[C@@H]([C@H]67)[C@H]5C4)nn3)cc2)cc1`, the 50% inhibitory concentration (IC50) is more than 50 µM with A549, 23.1 µM in assay [1] and more than 50 µM with HeLa.
As to `CC(C)(C)c1ccc(/C=C/C(=O)c2ccc(OCc3cn([C@H]4CC(=O)N5C[C@@H]6CCCN7CCC[C@@H]([C@H]67)[C@H]5C4)nn3)cc2O)cc1`, the figures for the 50% inhibitory concentration (IC50) (with A549; in assay [1]; with HeLa) were 36.5 µM, 20.4 µM and 36.3 µM, respectively.
Take `O=C(/C=C/c1ccc(Cl)c(Cl)c1)c1ccc(OCc2cn([C@H]3CC(=O)N4C[C@@H]5CCCN6CCC[C@@H]([C@H]56)[C@H]4C3)nn2)cc1`: the IC50 in the assay on A549 amounted to 8.72 µM; in assay [1] it was 19.4 µM; in the assay on HeLa, 11.4 µM; in assay [2], 11.9 µM; in the assay with MCF7, 13.3 µM.
With `O=c1[nH]cc(F)c(=O)[nH]1` [FLUOROURACIL], the IC50 with A549 is 40.4 µM; in assay [1] it was 22.4 µM; in the assay with HeLa it was 8.93 µM; in assay [2], 19.9 µM; with MCF7, 9.56 µM.
With `O=C(/C=C/c1ccc(F)cc1)c1ccc(OCc2cn([C@H]3CC(=O)N4C[C@@H]5CCCN6CCC[C@@H]([C@H]56)[C@H]4C3)nn2)cc1`, the IC50 in the assay on A549 was found to be 18.7 µM; in assay [1], 39.8 µM; with HeLa it was 18.7 µM; in assay [2], 22.2 µM; with MCF7 it was 26.9 µM.
Take `C#CCOc1ccc(C(=O)/C=C/c2ccccc2)cc1`: the half-inhibitory concentration (IC50) in the assay on A549 is more than 50 µM; in assay [1] it was 72.9 µM; in the assay with HeLa it was more than 50 µM; in the assay on MCF7 it was more than 50 µM.
With `O=C(/C=C/c1ccc(Cl)cc1)c1ccc(OCc2cn([C@H]3CC(=O)N4C[C@@H]5CCCN6CCC[C@@H]([C@H]56)[C@H]4C3)nn2)cc1O`, the half-inhibitory concentration (IC50) is 15.6 µM in the assay with A549; 75.2 µM in assay [1]; 10.7 µM with HeLa; 14.7 µM in assay [2]; 12.7 µM in the assay with MCF7.
As to `COc1ccc(/C=C/C(=O)c2ccc(OCc3cn([C@H]4CC(=O)N5C[C@@H]6CCCN7CCC[C@@H]([C@H]67)[C@H]5C4)nn3)cc2O)cc1`, the IC50 in the assay with A549 was more than 50 µM; in assay [1], 29.6 µM; with HeLa, more than 50 µM; in assay [2] it was more than 50 µM; in the assay with MCF7, more than 50 µM.
On to `O=C(/C=C/c1ccc([N+](=O)[O-])cc1)c1ccc(OCc2cn([C@H]3CC(=O)N4C[C@@H]5CCCN6CCC[C@@H]([C@H]56)[C@H]4C3)nn2)cc1`, for which the IC50 with A549 is 14.5 µM; in assay [1], 35.7 µM; in the assay on HeLa, 6.06 µM; in assay [2], 16.2 µM; with MCF7 it was 11.5 µM.
For the compound `O=C(/C=C/c1ccc(Cl)c(Cl)c1)c1ccc(OCc2cn([C@H]3CC(=O)N4C[C@@H]5CCCN6CCC[C@@H]([C@H]56)[C@H]4C3)nn2)cc1O`, the IC50 came out at 8.08 µM with A549; 48.3 µM in assay [1]; 6.63 µM in the assay on HeLa; 12.4 µM in assay [2]; 7.03 µM in the assay with MCF7.
On to `COc1ccc(/C=C/C(=O)c2ccc(OCc3cn([C@H]4CC(=O)N5C[C@@H]6CCCN7CCC[C@@H]([C@H]67)[C@H]5C4)nn3)cc2)cc1OC`, for which the IC50 with A549 is more than 50 µM; in assay [1] it was 41.1 µM; with HeLa, more than 50 µM.
`CC(=O)c1ccc(OCc2cn([C@H]3CC(=O)N4C[C@@H]5CCCN6CCC[C@@H]([C@H]56)[C@H]4C3)nn2)cc1`: the half-maximal inhibitory concentration (IC50) in the assay with A549 is more than 50 µM; in assay [1], 42.9 µM; with HeLa it was more than 50 µM; in assay [2], more than 50 µM; in the assay on MCF7 it was more than 50 µM.
As for `CC(=O)c1ccc(OCc2cn([C@H]3CC(=O)N4C[C@@H]5CCCN6CCC[C@@H]([C@H]56)[C@H]4C3)nn2)cc1O`, the half-inhibitory concentration (IC50) in the assay on A549 was more than 50 µM; in assay [1], 61.8 µM; in the assay with HeLa, more than 50 µM; in assay [2], more than 50 µM; in the assay with MCF7, more than 50 µM.
Turning to `O=C(/C=C/c1ccccc1)c1ccc(OCc2cn([C@H]3CC(=O)N4C[C@@H]5CCCN6CCC[C@@H]([C@H]56)[C@H]4C3)nn2)cc1O`, the IC50 is 16.8 µM in the assay on A549; more than 100 µM in assay [1]; 17.3 µM with HeLa; 17.3 µM in assay [2]; 12 µM in the assay on MCF7.
Regarding `COc1ccc(/C=C/C(=O)c2ccc(OCc3cn([C@H]4CC(=O)N5C[C@@H]6CCCN7CCC[C@@H]([C@H]67)[C@H]5C4)nn3)cc2O)cc1OC`, the half-inhibitory concentration (IC50) is more than 50 µM in the assay with A549, 13.3 µM in assay [1] and more than 50 µM in the assay with HeLa.
In the case of `O=C(/C=C/c1ccc(OC(F)F)cc1)c1ccc(OCc2cn([C@H]3CC(=O)N4C[C@@H]5CCCN6CCC[C@@H]([C@H]56)[C@H]4C3)nn2)cc1`, the results for the concentration for half-maximal inhibition (IC50) (in the assay on A549; in assay [1]; in the assay on HeLa) were more than 50 µM, 27.3 µM and more than 50 µM, respectively.
`O=C(/C=C/c1ccccc1)c1ccc(OCc2cn([C@H]3CC(=O)N4C[C@@H]5CCCN6CCC[C@@H]([C@H]56)[C@H]4C3)nn2)cc1`: the IC50 stood at 32.2 µM with A549; 19.4 µM in assay [1]; 25.4 µM in the assay with HeLa; 20.7 µM in assay [2]; 17.2 µM with MCF7.
Take `Cc1ccc(/C=C/C(=O)c2ccc(OCc3cn([C@H]4CC(=O)N5C[C@@H]6CCCN7CCC[C@@H]([C@H]67)[C@H]5C4)nn3)cc2O)cc1`: the results for the IC50 (with A549; in assay [1]; with HeLa) were more than 50 µM, 20.9 µM and more than 50 µM, respectively.
With `O=C(/C=C/c1ccc(Br)cc1)c1ccc(OCc2cn([C@H]3CC(=O)N4C[C@@H]5CCCN6CCC[C@@H]([C@H]56)[C@H]4C3)nn2)cc1`, the IC50 in the assay on A549 was 24.5 µM; in assay [1], 30.9 µM; in the assay with HeLa it was 17.1 µM; in assay [2] it was 22.7 µM; in the assay with MCF7, 22.7 µM.
